ChEMBL document CHEMBL1165950, “Design and synthesis of new potent anticancer pyrazoles with high FLT3 kinase inhibitory selectivity” (Bioorg Med Chem, 2010)

Legend:
Type in all cases: functional
[1] = system: SW-620; experiment: Cytotoxicity against human SW620 cells assessed as cell growth at 100 nM after 48 hrs by sulforhodamine B assay; conditions: SW-620, 48 h, read-out: Activity
[2] = system: IGROV-1; experiment: Cytotoxicity against human IGROV1 cells assessed as cell growth at 100 nM after 48 hrs by sulforhodamine B assay; conditions: IGROV-1, 48 h, read-out: Activity
[3] = system: OVCAR-8; experiment: Cytotoxicity against human OVCAR8 cells assessed as cell growth at 100 nM after 48 hrs by sulforhodamine B assay; conditions: OVCAR-8, 48 h, read-out: Activity
[4] = system: UACC-62; experiment: Cytotoxicity against human UACC62 cells assessed as cell growth at 0.01 uM after 48 hrs by sulforhodamine B assay; conditions: UACC-62, 48 h, read-out: Activity
[5] = system: OVCAR-8; experiment: Cytotoxicity against human OVCAR8 cells assessed as cell growth at 10 uM after 48 hrs by sulforhodamine B assay; conditions: OVCAR-8, 48 h, read-out: Activity
[6] = system: HOP-92; experiment: Cytotoxicity against human HOP92 cells assessed as cell growth at 1 uM after 48 hrs by sulforhodamine B assay; conditions: HOP-92, 48 h, read-out: Activity
[7] = system: IGROV-1; experiment: Cytotoxicity against human IGROV1 cells assessed as cell growth at 0.01 uM after 48 hrs by sulforhodamine B assay; conditions: IGROV-1, 48 h, read-out: Activity
[8] = system: MOLT-4; experiment: Growth inhibition of human MOLT4 cells after 48 hrs by sulforhodamine B assay; conditions: MOLT-4, 48 h
In short: (§1)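 NCI 60-cell screen, five-dose mode. Cells grown in RPMI 1640 with 5% FBS and 2 mM L-glutamine and plated at 5000-40,000 cells/well according to doubling time. After 24 h preincubation, a Tz plate was TCA-fixed. Five concentrations (10-fold or 1/2 log dilutions) were applied for 48 h at 37 °C. SRB staining read at 515 nm. IC50 taken from [(Ti-Tz)/(C-Tz)]×100 = 50.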

[9] = system: Malme-3M; experiment: Cytotoxicity against human MALME-3M cells assessed as cell growth at 1 uM after 48 hrs by sulforhodamine B assay; conditions: read-out: Activity
[10] = system: CAKI-1; experiment: Cytotoxicity against human Caki1 cells assessed as cell growth at 0.01 uM after 48 hrs by sulforhodamine B assay; conditions: CAKI-1, 48 h, read-out: Activity
[11] = system: MOLT-4; experiment: Cytotoxicity against human MOLT4 cells assessed as cell growth at 10 uM; conditions: read-out: Activity
In short: (§2)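 NCI-60 screen: cells grown in RPMI 1640 with 5% FBS and 2 mM L-glutamine, plated at 5000–40,000 cells/well according to doubling time, and preincubated 24 h at 37 °C, 5% CO2. The single 10 µM dose (DMSO stock) was added, then incubated 48 h. Cells were TCA-fixed and stained with 0.4% SRB, read at 515 nm, and growth % calculated against time-zero and control plates.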

[12] = system: COLO 205; experiment: Cytotoxicity against human COLO205 cells assessed as cell growth at 10 uM; conditions: read-out: Activity
In short: (§3)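 Single-dose NCI-60 screen at 10 µM. Cells were grown in RPMI 1640 with 5% FBS and 2 mM L-glutamine, then treated for 48 h at 37 °C. Protein was measured by SRB staining with absorbance at 515 nm. Percentage growth was recorded, and inhibition percentage was calculated as 100 minus growth percentage.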

[13] = system: EKVX; experiment: Cytotoxicity against human EKVX cells assessed as cell growth at 10 uM; conditions: read-out: Activity; in short: as §3
[14] = system: MDA-MB-468; experiment: Cytotoxicity against human MDA-MB-468 cells assessed as cell growth at 0.01 uM after 48 hrs by sulforhodamine B assay; conditions: MDA-MB-468, 48 h, read-out: Activity
[15] = system: SW-620; experiment: Cytotoxicity against human SW620 cells assessed as cell growth at 0.01 uM after 48 hrs by sulforhodamine B assay; conditions: SW-620, 48 h, read-out: Activity
[16] = system: SF-539; experiment: Cytotoxicity against human SF539 cells assessed as cell growth at 1 uM after 48 hrs by sulforhodamine B assay; conditions: SF-539, 48 h, read-out: Activity
[17] = system: MDA-MB-231; experiment: Cytotoxicity against human MDA-MB-231 cells assessed as cell growth at 0.01 uM after 48 hrs by sulforhodamine B assay; conditions: MDA-MB-231, 48 h, read-out: Activity
[18] = system: UACC-62; experiment: Cytotoxicity against human UACC62 cells assessed as cell growth at 10 uM after 48 hrs by sulforhodamine B assay; conditions: UACC-62, 48 h, read-out: Activity
[19] = system: NCI-H226; experiment: Cytotoxicity against human NCI-H226 cells assessed as cell growth at 0.001 uM after 48 hrs by sulforhodamine B assay; conditions: NCI-H226, 48 h, read-out: Activity
[20] = system: HOP-62; experiment: Cytotoxicity against human HOP62 cells assessed as cell growth at 0.001 uM after 48 hrs by sulforhodamine B assay; conditions: HOP-62, 48 h, read-out: Activity
[21] = system: MOLT-4; experiment: Cytotoxicity against human MOLT4 cells assessed as cell growth at 10 uM after 48 hrs by sulforhodamine B assay; conditions: MOLT-4, 48 h, read-out: Activity
[22] = system: NCI-H522; experiment: Cytotoxicity against human NCI-H522 cells assessed as cell growth at 100 nM after 48 hrs by sulforhodamine B assay; conditions: NCI-H522, 48 h, read-out: Activity
[23] = system: TK-10; experiment: Cytotoxicity against human TK10 cells assessed as cell growth at 0.001 uM after 48 hrs by sulforhodamine B assay; conditions: TK-10, 48 h, read-out: Activity
[24] = system: K562; experiment: Cytotoxicity against human K562 cells assessed as cell growth at 0.01 uM after 48 hrs by sulforhodamine B assay; conditions: K562, 48 h, read-out: Activity
[25] = system: RXF 393; experiment: Cytotoxicity against human RXF393 cells assessed as cell growth at 10 uM; conditions: read-out: Activity; in short: as §2
[26] = system: CAKI-1; experiment: Cytotoxicity against human Caki1 cells assessed as cell growth at 10 uM after 48 hrs by sulforhodamine B assay; conditions: CAKI-1, 48 h, read-out: Activity
[27] = Growth inhibition of human Hs 578T cells after 48 hrs by sulforhodamine B assay; in short: as §1
[28] = system: HL-60(TB); experiment: Cytotoxicity against human HL-60(TB) cells assessed as cell growth at 10 uM after 48 hrs by sulforhodamine B assay; conditions: HL-60, 48 h, read-out: Activity
In short: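 NCI 60-cell panel. Cells are grown in RPMI 1640 with 5% FBS and 2 mM L-glutamine, seeded at 5000–40,000 cells/well according to doubling time, and preincubated 24 h. Time-zero plates are TCA-fixed. Compound from DMSO stock is given at five 10-fold or 1/2-log concentrations for 48 h at 37 °C, 5% CO2. Suspension cells are fixed with 80% TCA (final 16%) and SRB-stained, with absorbance at 515 nm. Percent growth is derived from Tz, control and test readings.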

[29] = system: HOP-62; experiment: Cytotoxicity against human HOP62 cells assessed as cell growth at 10 uM after 48 hrs by sulforhodamine B assay; conditions: HOP-62, 48 h, read-out: Activity
[30] = system: LOX IMVI; experiment: Cytotoxicity against human LOXIMVI cells assessed as cell growth at 0.01 uM after 48 hrs by sulforhodamine B assay; conditions: read-out: Activity
[31] = system: HT-29; experiment: Cytotoxicity against human HT-29 cells assessed as cell growth at 10 uM after 48 hrs by sulforhodamine B assay; conditions: HT-29, 48 h, read-out: Activity

## Cc1cc(O)cc(-c2nn(CC#N)cc2-c2ccnc(-c3ccc(Oc4ccccc4)cc3)c2)c1
[1]
  growth at 0.1 µM: 92%
[2]
  growth at 0.1 µM: 86%
[3]
  growth at 0.1 µM: 87%
[4]
  growth at 0.01 µM: 84%
[5]
  growth at 10 µM: -88%
[6]
  growth at 1 µM: -67%
[7]
  growth at 0.01 µM: 83%
[8]
  GI50: 2.03 µM
  LC50: > 100 µM
  TGI: 6.82 µM
[9]
  growth at 1 µM: -75%
[10]
  growth at 0.01 µM: 90%
[11]
  growth at 10 µM: 30%
[12]
  growth at 10 µM: 28.4%
[13]
  growth at 10 µM: 44.9%
[14]
  growth at 0.01 µM: 85%
[15]
  growth at 0.01 µM: 88%
[16]
  growth at 1 µM: 13%
[17]
  growth at 0.01 µM: 84%
[18]
  growth at 10 µM: -95%
[19]
  growth at 0.001 µM: 92%
[20]
  growth at 0.001 µM: 93%
[21]
  growth at 10 µM: -21%
[22]
  growth at 0.1 µM: 87%
[23]
  growth at 0.001 µM: 91%
[24]
  growth at 0.01 µM: 44%
[25]
  growth at 10 µM: 24.6%
[26]
  growth at 10 µM: -67%
[27]
  GI50: 2.02 µM
  TGI: 6.08 µM
[27]; read-out: LC50 (the source's name)
  CC50: > 100 µM
[28]
  growth at 10 µM: -10%
[29]
  growth at 10 µM: -93%
[30]
  growth at 0.01 µM: 101%
[31]
  growth at 10 µM: -89%
